Measurements: ChEMBL document CHEMBL3232920, “Targeting carnitine biosynthesis: discovery of new inhibitors against γ-butyrobetaine hydroxylase” (J Med Chem, 2014)

Each molecule was assayed against T1, Gamma-butyrobetaine dioxygenase (Homo sapiens) (UniProt O75936) (assay: Ratio of mildronate IC50 to compound IC50 for human recombinant BBOX).
T1 sequence (whole entry): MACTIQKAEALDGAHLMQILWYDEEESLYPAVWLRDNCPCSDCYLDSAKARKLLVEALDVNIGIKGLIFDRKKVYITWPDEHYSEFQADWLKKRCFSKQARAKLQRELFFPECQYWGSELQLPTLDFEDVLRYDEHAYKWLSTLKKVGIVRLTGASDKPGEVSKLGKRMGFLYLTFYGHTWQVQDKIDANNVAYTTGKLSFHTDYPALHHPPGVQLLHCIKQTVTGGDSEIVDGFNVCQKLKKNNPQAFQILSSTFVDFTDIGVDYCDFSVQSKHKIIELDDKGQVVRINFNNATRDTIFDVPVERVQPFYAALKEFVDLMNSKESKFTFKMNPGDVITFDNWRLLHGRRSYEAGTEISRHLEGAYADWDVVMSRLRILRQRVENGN

| SMILES | Ratio IC50 |
| --- | --- |
| CC(CCC(=O)[O-])[N+](C)(C)C (stereo not given) | 3 |
| C=C[N+](C)(C)NCCC(=O)[O-] | 9 |
| CN(CCC(=O)[O-])[N+](C)(C)C | 3 |

What follows are molecules tested against T2, Gamma-butyrobetaine dioxygenase (Homo sapiens, UniProt O75936) (assay: Binding affinity to purified human BBOX by isothermal titration calorimetry analysis).
T2 sequence (O75936 whole entry): T1 sequence (whole entry)
In short: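 Human BBOX, purified and dialyzed, in 50 mM HEPES pH 7.4 with 100 mM KCl; cofactors and ligands dissolved in the same dialysate. N-oxalylglycine replaced 2-oxoglutarate and Ni(II) replaced Fe(II). Enzyme 26–75 μM per subunit. ITC at 25 °C: 0.2 μL first injection (discarded), then 19 × 2.0 μL. Dilution heats subtracted, low-c fitting, ≥3 repeats.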

| SMILES | Kd [µM] |
| --- | --- |
| CC(CCC(=O)[O-])[N+](C)(C)C (stereo not given) | 4.1 |
| CN(CCC(=O)[O-])[N+](C)(C)C | 9.3 |

What follows are molecules tested against T2, Gamma-butyrobetaine dioxygenase (assay: Inhibition of human recombinant BBOX expressed in Saccharomyces cerevisiae AH22 assessed as formation of carnitine from gamma-butyrobetaine preincubated for 15 mins measured after 30 mins by UPLC-MS/MS analysis).
In short: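 His-tagged BBOX purified by Ni affinity, desalting and Mono Q; tag cut with TEV. Assay (0.2 mL) held 20 mM K phosphate pH 7.0, 20 mM KCl, 3 mM 2-oxoglutarate, 0.25 mM Fe(II), 10 mM ascorbate, catalase and 0.6 μg enzyme. Screen at 100 or 1000 μM, then 6–8 concentrations. GBB 200 μM added after preincubation, 37 °C; stopped with cold acetonitrile/methanol. Logistic-fit IC50, mean ± SD of three experiments.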

| SMILES | IC50 [µM] |
| --- | --- |
| CCC[N+](C)(C)N(C)CCC(=O)[O-] | 3.1 |
| C[N+](C)(CCCC(=O)[O-])C1CCCC1 | > 1000 |
| C[N+](C)(C)CCCCC(=O)[O-] | > 1000 |
| C[N+](C)(C)CCCP(=O)(O)O | 0.1 |
| C[N+](C)(CCl)CCCC(=O)[O-] | 268 |
| C[N+](C)(C)NCCP(=O)(O)O | 117 |
| C[N+](C)(C)CCC[PH](=O)[O-] | 0.52 |
| C[N+](C)(CBr)CCCC(=O)[O-] | > 1000 |
| CC[N+](C)(CC)NCCC(=O)O | > 1000 |
| C[N+](C)(C)CCCc1nnn[nH]1 | > 1000 |
| CC[N+](C)(C)CCC[PH](=O)[O-] | 0.53 |
| CC(CCC(=O)[O-])[N+](C)(C)C (stereo not given) | 343 |
| C#CC[N+](C)(C)CCCC(=O)[O-] | 1.4 |
| C[N+](C)(CCCl)NCCC(=O)O | 10.2 |
| CC[N+](C)(CC)CCCC(=O)[O-] | 100 |
| COC[N+](C)(C)CCCC(=O)[O-] | > 1000 |
| O=C(O)CCCN1CCCC1 | 1000 |
| C[N+](C)(CCF)CCCC(=O)O | 0.61 |
| C[N+](C)(CCCl)CCCC(=O)O | 0.26 |
| CCCC[N+](C)(C)CCCC(=O)[O-] | > 1000 |
| C[N+](C)(C)CC(Cl)CC(=O)O (stereo not given) | 459 |
| C[N+](C)(C)C1CCCC(C(=O)[O-])C1 (stereo not given) | > 1000 |
| C=C[N+](C)(C)CCCC(=O)[O-] | 127 |
| C[N+](C)(CCCC(=O)[O-])CC1CC1 | > 1000 |
| C[N+]1(CCCC(=O)O)CCCC1 | 0.49 |

| SMILES | IC50 [µM] |
| --- | --- |
| CC[N+](C)(C)CCCC(=O)[O-] | 3.3 |
| C[N+](C)(CCO)CCCC(=O)[O-] | 1000 |
| C[S+](C)CCCC(=O)[O-] | 388 |
| C=C[N+](C)(C)NCCC(=O)[O-] | 6.8 |
| C[N+](C)(CCCC(=O)[O-])C1CCC1 | 0.81 |
| C=CC[N+](C)(C)CCCC(=O)[O-] | 2.7 |
| C[N+](C)(CCCC(=O)[O-])Cc1ccccc1 | > 1000 |
| C[N+](C)(C)CCCS(=O)(=O)[O-] | 1.7 |
| C[N+](C)(CCN)NCCC(=O)[O-] | > 1000 |
| CCC[N+](C)(C)CCCC(=O)[O-] | > 1000 |
| C=CC[N+](C)(C)NCCC(=O)[O-] | 119 |
| C[N+](C)(CCO)NCCC(=O)[O-] | 1000 |
| CC[N+](C)(C)N(C)CCC(=O)[O-] | 7.2 |
| CCN(CCC(=O)[O-])[N+](C)(C)C | 2.8 |
| C[N+](C)(CI)CCCC(=O)[O-] | 1000 |
| CC(C)[N+](C)(C)NCCC(=O)[O-] | > 1000 |
| C[N+](C)(C)C/C=C/C(=O)[O-] | 3.8 |
| CN(CCC(=O)[O-])[N+](C)(C)C | 0.09 |
| C#CC[N+](C)(C)NCCC(=O)O | 24 |
| CC[N+](C)(C)NCCC(=O)[O-] | 140 |
| C[N+](C)(CCCC(=O)[O-])C1CC1 | 2.1 |
| C[N+](C)(C)NCCS(=O)(=O)[O-] | 87 |
| CC(C)[N+](C)(C)CCCC(=O)[O-] | 5.7 |
| CC[N+](C)(C)CCCS(=O)(=O)[O-] [ETHYL DIMETHYL AMMONIO PROPANE SULFONATE] | 6.7 |
| C[N+](C)(CCCC(=O)[O-])CC1CCC1 | > 1000 |
